# Source: publication PMC5679172 (The Journal of Experimental Medicine, 2017)
# Columns and labels:
# Assay type in all cases: cell-based, mouse
# AIM2 inflammasome = assay: cytosolic poly; conditions: LPS-primed BMDMs, cytosolic double-stranded DNA poly(dA:dT), IL-1β ELISA
# Outline: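 BMDMs plated at 5 × 10^5/ml and primed next day with LPS 50 ng/ml for 3 h. Test compound added for 30 min, then poly(dA:dT) (0.5 µg/ml) delivered by lipofection for 4 h. Supernatant IL-1β measured by ELISA.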
# NLRC4 inflammasome = assay: Salmonella infection-induced NLRC4 inflammasome activation in BMDMs; conditions: LPS-primed BMDMs, IL-1β ELISA
# Outline: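 BMDMs plated at 5 × 10^5/ml and primed next day with LPS 50 ng/ml for 3 h. Test compound added for 30 min, then cells infected with Salmonella typhimurium for 4 h. Supernatant IL-1β measured by ELISA.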
# LPS-induced priming = LPS-induced priming in BMDMs; conditions: for LPS-induced TNF-α production or pro–IL-1β expression: BMDMs treated with inhibitor before LPS stimulation
# potassium efflux = assay: intracellular potassium detection in BMDMs; conditions: LPS-primed Nlrp3−/− BMDMs
# Outline: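 BMDMs plated overnight and primed with LPS 50 ng/ml for 3 h, then given test compound for 30 min and nigericin for 30 min. […] Intracellular K+ quantified by ICP optical emission spectrometry with yttrium as internal standard.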
# chloride efflux = assay: intracellular chloride detection in BMDMs; conditions: LPS-primed Nlrp3−/− BMDMs
# Outline: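 BMDMs plated overnight and primed with LPS 50 ng/ml for 3 h, then given test compound for 30 min and nigericin for 15 min. Cells lysed in water for 15 min at 37°C and spun at 10,000 g for 5 min. Supernatant mixed with MQAE and signal read on a plate reader. Residual extracellular chloride subtracted using a control.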
smiles,measurement,setting,value
C[S+]([O-])CCCCN=C=S (centres unmarked) [sulforaphane],AIM2 inflammasome activation,AIM2 inflammasome,could also inhibit
same,NLRC4 inflammasome activation,NLRC4 inflammasome,could also inhibit
same,LPS-induced TNF-α production or pro–IL-1β expression,LPS-induced priming,could suppress
"CC(O)CC(=O)O (stereo not drawn) [BHB, β-hydroxybutyrate]",LPS-induced TNF-α production or pro–IL-1β expression,LPS-induced priming,could suppress
same,nigericin-induced potassium efflux (decrease of intracellular potassium),potassium efflux,could suppress
Cc1ccc(S(=O)(=O)/C=C/C#N)cc1 [BAY 11-7082],LPS-induced TNF-α production or pro–IL-1β expression,LPS-induced priming,could suppress
Cc1cccc(Nc2ccccc2C(=O)O)c1C [mefenamic acid],LPS-induced TNF-α production or pro–IL-1β expression,LPS-induced priming,could suppress
CC(C)(O)c1coc(S(=O)(=O)NC(=O)Nc2c3c(cc4c2CCC4)CCC3)c1 [MCC950],LPS-induced priming effects,LPS-induced priming; BMDMs,no effect
same,nigericin-induced potassium efflux (decrease of intracellular potassium),potassium efflux,could not
same,nigericin-induced chloride efflux (decrease of intracellular chloride),chloride efflux,could inhibit
O=C(/C=C/c1ccc(O)cc1)c1ccc(O)cc1O [isoliquiritigenin],LPS-induced TNF-α production or pro–IL-1β expression,LPS-induced priming,could suppress
O=C(O)c1ccccc1Nc1cccc(C(F)(F)F)c1 [flufenamic acid],LPS-induced TNF-α production or pro–IL-1β expression,LPS-induced priming,could suppress
same,nigericin-induced potassium efflux (decrease of intracellular potassium),potassium efflux,could not
same,nigericin-induced chloride efflux (decrease of intracellular chloride),chloride efflux,blocked
C=C1C(=O)O[C@H]2[C@H]1CC/C(C)=C/CC[C@@]1(C)O[C@@H]21 [parthenolide],AIM2 inflammasome activation,AIM2 inflammasome,could also inhibit
same,NLRC4 inflammasome activation,NLRC4 inflammasome,could also inhibit
same,LPS-induced TNF-α production or pro–IL-1β expression,LPS-induced priming,could suppress
